For one assay, the system named is Plasmodium falciparum. Briefly: Antiplasmodial activity against Plasmodium falciparum NF54. The format is functional, organism-based.
Assay [1] can be described thus: Inhibition of beta-hematin polymerization. Also noted: species or system Plasmodium falciparum.
A further assay relates to Plasmodium yoelii. Briefly: Antimalarial activity against Plasmodium yoelii N67 infected in Swiss mice (Mus musculus) at 30 mg/kg, intraperitoneally. The assay is classed as functional. The note with it: route intraperitoneal. A digest of the protocol: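 Swiss mice infected with P. yoelii N-67, dosed ip at 30 mg/kg once daily for four consecutive days; saline-treated controls. Parasitaemia on day 4 gives % suppression = [(C − T)/C] × 100 (C, T = control, treated parasitaemia). Mean survival time counted only for mice dying within the 28-day observation period; survivors beyond 28 days excluded.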

In the next assay the test system is Mus musculus. In words: Mean survival time of Swiss mice (Mus musculus) infected with Plasmodium yoelii N67 at 30 mg/kg, intraperitoneally. The format is functional. The settings on record: route intraperitoneal. The procedure, abridged:
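Swiss mice infected with P. yoelii N-67; test compounds at 30 mg/kg given intraperitoneally once daily on four consecutive days; saline-treated mice as controls. Mice followed for 28 days; mean survival time (± SE) counted only for mice dying within that period, with survivors beyond 28 days excluded.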

Values after ≈ are worked out from the molar mass of the structure shown.

On to `O=C1c2ccccc2SC(c2c(Cl)cccc2Cl)N1CCNc1ccnc2cc(Cl)ccc12` (stereo not given), for which, in the assay on Plasmodium falciparum, the IC50 came out at 291 nM and the MIC (commonly the lowest concentration that inhibits growth of the organism) came out at 5.88 µM (≈ 3.03 µg/mL). Also, the IC50 in assay [1] worked out at 0.49 equivalents.
For `O=C1c2ccccc2SC(c2c(Cl)cccc2Cl)N1CCCCNc1ccnc2cc(Cl)ccc12` (stereo not given) the same measures were 3070 nM, 13.8 µM (≈ 7.5 µg/mL) and 0.97 equivalents.
For `O=C1c2ccccc2SC(c2c(Cl)cccc2Cl)N1CCCNc1ccnc2cc(Cl)ccc12` (stereo not given) the same measures were 2190 nM, 9.45 µM (≈ 5 µg/mL) and 0.65 equivalents.
For `O=C1CCSC(c2c(Cl)cccc2Cl)N1CCCCNc1ccnc2cc(Cl)ccc12` (stereo not given) the same measures were 7150 nM, 15.2 µM (≈ 7.5 µg/mL) and 0.58 equivalents.
In the assay on Plasmodium yoelii, `O=C1c2ccccc2SC(c2ccc(Cl)cc2)N1CCNc1ccnc2cc(Cl)ccc12` (stereo not given) had an Activity of 81%. For the same compound, the MST in the assay with Mus musculus was 15.2 days. The IC50 with Plasmodium falciparum is 13 nM; in assay [1], 0.24 equivalents. Besides, in the assay on Plasmodium falciparum, the MIC came out at 0.26 µM (≈ 0.125 µg/mL).
With `O=C1CSCN1CCCCNc1ccnc2cc(Cl)ccc12`, the figures for the IC50 (in the assay on Plasmodium falciparum; in assay [1]) were 2650 nM and 0.91 equivalents, respectively. Moreover, it took 5.96 µM (≈ 2 µg/mL) to inhibit growth against Plasmodium falciparum (MIC).
In the assay on Plasmodium yoelii, `O=C1c2ccccc2SCN1CCNc1ccnc2cc(Cl)ccc12` yielded an Activity of 48.33%. The compound also gave an MST in the assay with Mus musculus of 11.4 days. In the assay with Plasmodium falciparum, this compound returned an IC50 of 65 nM and a minimal inhibitory concentration (MIC) of 0.68 µM (≈ 0.252 µg/mL). In assay [1], the IC50 was found to be 0.94 equivalents.
For `O=C1CCSC(c2ccc(Cl)cc2)N1CCCCNc1ccnc2cc(Cl)ccc12` (stereo not given) the same measures were 62.32%, 13.8 days, 271 nM, 0.54 µM (≈ 0.249 µg/mL) and 0.76 equivalents.
Consider `O=C1c2ccccc2SCN1CCCCNc1ccnc2cc(Cl)ccc12`, for which, in the assay with Plasmodium falciparum, the IC50 came to 1510 nM and it took 2.51 µM (≈ 0.999 µg/mL) to inhibit growth (MIC). This compound also had an IC50 in assay [1] of 0.89 equivalents.
For the compound `O=C1CSC(c2c(Cl)cccc2Cl)N1CCCNc1ccnc2cc(Cl)ccc12` (stereo not given), the Activity with Plasmodium yoelii worked out at 40.08%. This compound also registered an MST with Mus musculus of 10.6 days. Also, the values for the IC50 (with Plasmodium falciparum; in assay [1]) were 138 nM and 0.39 equivalents, respectively. The compound further came in with an MIC in the assay on Plasmodium falciparum of 0.27 µM (≈ 0.126 µg/mL).
Turning to `CC1SCN(CCNc2ccnc3cc(Cl)ccc23)C1=O` (stereo not given), the IC50 in the assay on Plasmodium falciparum is 1680 nM; in assay [1], 1.05 equivalents. The compound further returned an MIC against Plasmodium falciparum of 3.11 µM (≈ 1 µg/mL).
On to `O=C1CCSC(c2c(Cl)cccc2Cl)N1CCCNc1ccnc2cc(Cl)ccc12` (stereo not given), for which, in the assay with Plasmodium falciparum, the IC50 is 6150 nM and the MIC was 10.4 µM (≈ 5 µg/mL). In assay [1], this compound yielded an IC50 of 0.88 equivalents.
For `O=C1c2ccccc2SCN1CCCNc1ccnc2cc(Cl)ccc12` the same measures were 429 nM, 1.3 µM (≈ 0.499 µg/mL) and 0.78 equivalents.
For `O=C1CSC(c2ccc(Cl)cc2)N1CCNc1ccnc2cc(Cl)ccc12` (stereo not given) the same measures were 980 nM, 1.2 µM (≈ 0.502 µg/mL) and 0.75 equivalents.
For `O=C1CCSC(c2ccc(Cl)cc2)N1CCNc1ccnc2cc(Cl)ccc12` (stereo not given) the same measures were 4070 nM, 4.62 µM (≈ 2 µg/mL) and 0.47 equivalents.
`O=C1CSC(c2ccc(Cl)cc2)N1CCCCNc1ccnc2cc(Cl)ccc12` (stereo not given): the IC50 in the assay with Plasmodium falciparum is 1980 nM; in assay [1] it was 0.85 equivalents. This compound also displayed an MIC against Plasmodium falciparum of 4.08 µM (≈ 1.82 µg/mL).
For the compound `O=C1CCSCN1CCCNc1ccnc2cc(Cl)ccc12`, the figures for the IC50 (in the assay with Plasmodium falciparum; in assay [1]) were 1810 nM and 0.96 equivalents, respectively. This compound also registered a minimum inhibitory concentration (MIC) in the assay on Plasmodium falciparum of 2.48 µM (≈ 0.833 µg/mL).
For `O=C1c2ccccc2SC(c2ccc(Cl)cc2)N1CCCCNc1ccnc2cc(Cl)ccc12` (stereo not given) the same measures were 1270 nM, 0.95 equivalents and 2.17 µM (≈ 1.1 µg/mL).
In the assay with Plasmodium yoelii, `O=C1CSC(c2c(Cl)cccc2Cl)N1CCNc1ccnc2cc(Cl)ccc12` (stereo not given) displayed an Activity of 76.08%. The MST in the assay with Mus musculus came out at 14.6 days. The figures for the IC50 (in the assay on Plasmodium falciparum; in assay [1]) were 39 nM and 0.46 equivalents, respectively. This compound returned an MIC in the assay on Plasmodium falciparum of 0.55 µM (≈ 0.249 µg/mL).
For `O=C1CSCN1CCNc1ccnc2cc(Cl)ccc12`, in the assay with Plasmodium falciparum, the IC50 stood at 2140 nM and the MIC was 3.25 µM (≈ 1 µg/mL). In addition, in assay [1], the IC50 worked out at 0.98 equivalents.
For `O=C1CSC(c2c(Cl)cccc2Cl)N1CCCCNc1ccnc2cc(Cl)ccc12` (stereo not given) the same measures were 3030 nM, 6.17 µM (≈ 2.97 µg/mL) and 0.64 equivalents.
Consider `CC1SCN(CCCCNc2ccnc3cc(Cl)ccc23)C1=O` (stereo not given), for which the IC50 in the assay on Plasmodium falciparum was 1290 nM; in assay [1], 0.98 equivalents. The MIC with Plasmodium falciparum was determined as 5.73 µM (≈ 2 µg/mL).
For `CC1SCN(CCCNc2ccnc3cc(Cl)ccc23)C1=O` (stereo not given) the same measures were 2330 nM, 1.02 equivalents and 5.65 µM (≈ 1.9 µg/mL).
For `O=C1CCSC(c2c(Cl)cccc2Cl)N1CCNc1ccnc2cc(Cl)ccc12` (stereo not given) the same measures were 3270 nM, 0.45 equivalents and 4.28 µM (≈ 2 µg/mL).
As to `O=C1CCSC(c2ccc(Cl)cc2)N1CCCNc1ccnc2cc(Cl)ccc12` (stereo not given), the Activity with Plasmodium yoelii was 23.5%. The same compound showed an MST in the assay on Mus musculus of 12 days. Also, in the assay on Plasmodium falciparum, the IC50 is 14 nM and the MIC stood at 0.28 µM (≈ 0.125 µg/mL). In assay [1], this compound yielded an IC50 of 0.62 equivalents.
As for `O=C1CCSCN1CCCCNc1ccnc2cc(Cl)ccc12`, the IC50 worked out at 1810 nM with Plasmodium falciparum and 0.89 equivalents in assay [1]. In the assay with Plasmodium falciparum, this compound came in with an MIC of 2.86 µM (≈ 1 µg/mL).
For `O=C1c2ccccc2SC(c2ccc(Cl)cc2)N1CCCNc1ccnc2cc(Cl)ccc12` (stereo not given) the same measures were 1030 nM, 0.46 equivalents and 2.02 µM (≈ 0.999 µg/mL).
With `O=C1CSC(c2ccc(Cl)cc2)N1CCCNc1ccnc2cc(Cl)ccc12` (stereo not given), in the assay with Plasmodium falciparum, the IC50 was determined as 1040 nM and 1.16 µM (≈ 0.502 µg/mL) was the least that counted as inhibitory (MIC). This compound also yielded an IC50 in assay [1] of 0.56 equivalents.
Turning to `O=C1CCSCN1CCNc1ccnc2cc(Cl)ccc12`, in the assay on Plasmodium falciparum, the IC50 was 2920 nM and the MIC was determined as 6.21 µM (≈ 2 µg/mL). For the same compound, in assay [1], the IC50 is 0.99 equivalents.
In the assay with Plasmodium falciparum, `O=C1CSCN1CCCNc1ccnc2cc(Cl)ccc12` showed an IC50 of 1650 nM and an MIC of 3.11 µM (≈ 1 µg/mL). This compound also returned an IC50 in assay [1] of 0.96 equivalents.
As to `CCN(CC)CCCC(C)Nc1ccnc2cc(Cl)ccc12` (stereo not given) [CHLOROQUINE], in the assay on Plasmodium yoelii, the Activity came to 99.99%. Moreover, the MST in the assay with Mus musculus worked out at 20 days. The compound further displayed an MIC against Plasmodium falciparum of 0.39 µM (≈ 0.125 µg/mL).

Values taken from ChEMBL document CHEMBL1139844, “Synthesis and antimalarial activity of side chain modified 4-aminoquinoline derivatives” (J Med Chem, 2007).
